The entries come from a sample that favours hits as a whole.
A1 apoptosis 2: blocks A1, raising caspase activity | MEF A1-2A-BIM cells, caspase-Glo luminescence, 3 h; percent of clofoctol response, DMSO zero | caspase activation, % (test concentration not listed) | 24,000 tested, under 10 active | AID 2465; in the data active = caspase activation above about 5.9%
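System: mouse embryonic fibroblasts co-expressing A1 and BIM (A1-2A-BIM), primed for A1 dependence; amount: 2500 cells/well; doses: 50 nL pinned compound; schedule: cells settled overnight, compound exposure 3 h at 37 °C, 5% CO2; detection: Caspase-Glo 3/7 luminescence, 1 h at room temperature; read-out: Caspase-3/7 activation, seen as rise in luminescence signal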
INS-1E rescue: INS-1E beta cell protection from cytokine death | INS-1E cytokine-induced death, ATP luminescence, 48 h; normalised: neutral wells 0, positive control 100 | protection from cytokine-induced ATP loss, % at 10 µM | 0.1% of 20,000 active | AID 488910;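 active = mean replicate protection from cytokine-induced ATP loss at least 50% and at least 75% of replicates each reaching 50%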
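Material: INS-1E rat cells; Quantity: 8000 cells/well; Buffer or medium: phenol-red-free RPMI with 5% fetal bovine serum; Probe or stimulus: cytokine cocktail of IFN-γ, TNF-α and IL-1β; Compound dosing: single test concentration per compound, delivered by pin transfer; Incubation: 48 h co-treatment, 10 min post-lysis read; Signal: CellTiter-Glo luminescence.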
T cruzi intra: intracellular Trypanosoma cruzi inhibition; intracellular Trypanosoma cruzi in host cells, plate reader; activity score (inhibition), % at 5.01 µM; 4.9% of 22,000 active; AID 651903; in the data active = activity score above about 55%;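 note: parasites and compound incubated about four days before reading; 0% = median of neutral control wells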
Numbers without * were called inactive; · = no result shown.

SMILES	A1 apoptosis 2	INS-1E rescue	T cruzi intra
COC(=O)[C@@]1(Cc2ccccc2N=[N+]=[N-])N=C(c2ccc(OCCCO)cc2)O[C@H]1c1ccccc1	-1	·	·
C[C@@H]1CN([C@@H](C)CO)C(=O)Cc2cc(NC(=O)CCC(F)(F)F)ccc2O[C@H]1CN(C)Cc1ccc(Oc2ccccc2)cc1	0	·	·
C[C@H]1CN([C@@H](C)CO)C(=O)c2cccc(NC(=O)c3nc4ccccc4s3)c2O[C@@H]1CN(C)C(=O)Nc1ccc(C(F)(F)F)cc1	·	-12	74*
C[C@@H]1CN([C@@H](C)CO)C(=O)c2cccc(NS(=O)(=O)c3ccccc3)c2O[C@@H]1CN(C)CC1CC1	0	10	57*
C[C@@H]1CN([C@@H](C)CO)C(=O)Cc2cc(NC(=O)Nc3ccc(F)cc3)ccc2O[C@@H]1CN(C)Cc1ccc(Oc2ccccc2)cc1	·	0	75*
COc1ccc(S(=O)(=O)N(C)C[C@@H]2Oc3c(NC(=O)c4nc5ccccc5s4)cccc3C(=O)N([C@H](C)CO)C[C@@H]2C)cc1	0	-50	70*
COC(=O)CCCCCCC(=O)N/N=C/CCC1CCCCC1	1	4	1
COc1ccc(NC(=O)Nc2ccc3c(c2)C(=O)N([C@@H](C)CO)C[C@H](C)[C@@H](CN(C)Cc2ccc(Cl)c(Cl)c2)OCCCC[C@@H](C)O3)cc1	1	·	·
C[C@@H]1CN([C@@H](C)CO)C(=O)c2cccc(NS(=O)(=O)c3cccs3)c2O[C@@H]1CN(C)CC1CCCCC1	·	-4	-8
C[C@@H]1CCCCO[C@@H](CN(C)C(=O)Nc2ccc(C(F)(F)F)cc2)[C@@H](C)CN([C@H](C)CO)C(=O)c2cc(NC(=O)Cc3ccccc3)ccc2O1	·	-5	59*
C[C@H](CO)N1C[C@H](C)[C@H](CN(C)Cc2ccc(C(=O)Nc3ccccc3N)cc2)Oc2ccc(NC(=O)Nc3ccc4c(c3)OCO4)cc2CC1=O	·	48	67*
COC(=O)c1ccc([C@@H]2C=C(C(=O)O)O[C@H](OCCCCO)C2)cc1	0	·	·
C[C@@H]1CN([C@H](C)CO)C(=O)c2cccc(NC(=O)Nc3ccccc3)c2O[C@H]1CN(C)Cc1ccc(C(=O)O)cc1	0	10	-14
CC(C)NC(=O)Nc1ccc2c(c1)C(=O)N([C@H](C)CO)C[C@H](C)[C@@H](CN(C)C(=O)Nc1ccc(F)cc1)OCCCC[C@@H](C)O2	·	-3	24
Cc1ccc(S(=O)(=O)N(C)C[C@@H]2Oc3ccc(NC(=O)c4ccncc4)cc3C(=O)N([C@H](C)CO)C[C@@H]2C)cc1	·	-1	63*
C[C@@H]1CN([C@H](C)CO)C(=O)c2cccc(NC(=O)Nc3ccc(C(F)(F)F)cc3)c2O[C@H]1CN(C)Cc1ccc2c(c1)OCO2	-1	-58	80*
C[C@H]1CN([C@@H](C)CO)C(=O)c2cccc(NC(=O)Nc3ccc(C(F)(F)F)cc3)c2O[C@@H]1CN(C)Cc1ccc2c(c1)OCO2	·	-13	52
C[C@@H]1CN([C@@H](C)CO)C(=O)Cc2cc(NC(=O)Nc3ccc4c(c3)OCO4)ccc2O[C@@H]1CN(C)Cc1ccc(C(=O)Nc2ccccc2N)cc1	0	-15	67*
O=C(CCCCCC(=O)Nc1ccccc1O)N/N=C/c1ccc(Br)s1	0	-6	20
COc1ccc(CN(C)C[C@@H]2Oc3ccc(NS(=O)(=O)c4ccccc4)cc3CC(=O)N([C@@H](C)CO)C[C@@H]2C)cc1	·	4	17
C[C@H](CO)N1C[C@H](C)[C@H](CN(C)S(=O)(=O)c2ccccc2)OCc2cnnn2CCCC1=O	·	·	-11
COc1ccc(S(=O)(=O)Nc2ccc3c(c2)CC(=O)N([C@H](C)CO)C[C@@H](C)[C@H](CN(C)S(=O)(=O)c2ccc(Cl)cc2)O3)cc1	·	-1	-8
C[C@@H]1CN([C@H](C)CO)C(=O)c2cc(NC(=O)Cc3cn(C)c4ccccc34)ccc2O[C@@H]1CN(C)Cc1ccc(Cl)c(Cl)c1	·	-15	79*
C[C@H]1CN([C@@H](C)CO)C(=O)c2cccc(NC(=O)CCCCCC(=O)Nc3ccccc3N)c2O[C@H]1CN(C)CC1CCCCC1	2	-11	22
C[C@H]1CN([C@@H](C)CO)C(=O)c2cc(NS(=O)(=O)c3ccccc3)ccc2O[C@H]1CN(C)Cc1ccc(C(F)(F)F)cc1	·	·	62*
SMILES	A1 apoptosis 2	INS-1E rescue	T cruzi intra
C[C@@H]1CN([C@H](C)CO)C(=O)Cc2cc(NC(=O)Nc3ccc4c(c3)OCO4)ccc2O[C@@H]1CN(C)Cc1ccccc1	·	6	37
O=C(CCCCCC(=O)Nc1ccccc1O)N/N=C/c1ccc(O)c(F)c1	·	7	-22
C[C@@H]1CN([C@@H](C)CO)C(=O)c2cccc(NC(=O)Nc3ccc(C(F)(F)F)cc3)c2O[C@H]1CN(C)Cc1ccc(Cl)c(Cl)c1	-1	-52	78*
C[C@@H]1CN([C@@H](C)CO)C(=O)c2cccc(NC(=O)c3ccncc3)c2O[C@@H]1CN(C)Cc1ccc(Cl)c(Cl)c1	-1	-8	68*
C[C@H](CO)N1C[C@H](C)[C@H](CN(C)CC2CCCCC2)Oc2ccc(NC(=O)Nc3ccc(F)cc3)cc2CC1=O	0	5	42
C[C@H]1CN([C@@H](C)CO)C(=O)c2cccc(NC(=O)c3ccncc3)c2O[C@H]1CN(C)Cc1ccc(C(=O)O)cc1	1	13	-30

Source: PubChem
